Data as given in PubChem BioAssay AID463202 (Sanford-Burnham Center for Chemical Genomics, 2010).
Calls of active or inactive are those of the source.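 How the source made its calls: active means inhibition above 50% relative to controls in each of two repeat datasets, tested at 10 µM; inactive means the rest.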

Target: Vasopressin V2 receptor (Homo sapiens) (UniProt P30518)
Test: blockade of AVPR2 arrestin recruitment – imaging, beta-arrestin-GFP, U2OS, antagonist mode, selectivity assay for GPR35 antagonist project, SAR follow-up (AID 463202)
Settings: U2OS AVPR2 beta-arrestin-GFP translocation imaging; at 10 µM; active compounds read high
Procedure, shortened: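 Assay system: U2OS cells expressing human vasopressin V2 receptor and GFP-β-arrestin | Reagent: Vasopressin agonist at 16 nM for 40 min | Timing: Compound 15 min, then agonist 40 min | Detection: 40x fluorescence imaging, wavelet analysis of GFP-β-arrestin spots | Benchmarks: Vasopressin 0.01 µIU/mL as low, 10 mIU/mL as high control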

Sequence of Vasopressin V2 receptor (Homo sapiens) (P30518 whole entry, looked up): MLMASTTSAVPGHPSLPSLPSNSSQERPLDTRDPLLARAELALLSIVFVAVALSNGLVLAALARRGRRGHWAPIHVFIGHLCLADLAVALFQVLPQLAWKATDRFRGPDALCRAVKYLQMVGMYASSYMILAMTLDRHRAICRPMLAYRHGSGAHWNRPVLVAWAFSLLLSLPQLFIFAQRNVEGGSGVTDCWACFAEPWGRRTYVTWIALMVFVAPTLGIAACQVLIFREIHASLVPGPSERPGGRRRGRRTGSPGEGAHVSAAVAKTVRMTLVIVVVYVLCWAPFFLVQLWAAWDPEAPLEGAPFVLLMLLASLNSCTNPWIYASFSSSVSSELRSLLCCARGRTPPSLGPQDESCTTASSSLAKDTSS

inhibition	Structure (SMILES)
12.5% (inactive)	CC(C)(C)c1ccc(OCCC(=O)NCCc2ccc(S(N)(=O)=O)cc2)cc1
8.9% (inactive)	O=C(CCCN1C(=O)S/C(=C/C=C/c2ccccc2)C1=O)Nc1ccc(C(=O)O)cc1
7.6% (inactive)	Cc1ccccc1N1CCN(c2ncnc3c2cnn3Cc2ccc(Cl)cc2)CC1
36.9% (inactive)	Cc1ccc(Cn2ncc3c(N4CCN(c5ccccc5C)CC4)ncnc32)cc1
1.8% (inactive)	COc1ccc(/C=C2/SC(=S)N(CCCC(=O)Nc3ccc(O)cc3)C2=O)cc1
28.4% (inactive)	O=C(CCCN1C(=O)/C(=C/c2ccc3c(c2)OCO3)SC1=S)Nc1ccc(C(=O)O)c(O)c1
18.2% (inactive)	O=C(CCCN1C(=O)S/C(=C\C=C\c2ccccc2)C1=O)Nc1ccc(C(=O)O)cc1
3.4% (inactive)	Clc1ccc(Cn2ncc3c(N4CCN(c5ccccc5)CC4)ncnc32)cc1
22.9% (inactive)	COc1ccc(/C=C2\SC(=S)N(CCCC(=O)Nc3ccc(C(=O)O)c(O)c3)C2=O)cc1OC
13.2% (inactive)	O=C(CCCN1C(=O)/C(=C/c2ccc3c(c2)OCO3)SC1=S)Nc1cccc(C(=O)O)c1
0.7% (inactive)	O=C(CCCN1C(=O)S/C(=C/c2ccccc2)C1=S)Nc1ccc(C(=O)O)cc1
-6.5% (inactive)	O=C(CCCN1C(=O)/C(=C/c2ccc3c(c2)OCO3)SC1=S)Nc1ccc(C(=O)O)cc1
4.8% (inactive)	O=C(CCCN1C(=O)/C(=C\c2ccccc2)SC1=S)Nc1ccc(C(=O)O)cc1
25.3% (inactive)	COc1ccc(/C=C2\SC(=S)N(CCCC(=O)Nc3ccc(O)cc3)C2=O)cc1
51.3% (inactive)	O=C(CCCN1C(=O)/C(=C/c2ccccc2)SC1=S)Nc1ccc(C(=O)O)c(O)c1
18.5% (inactive)	CC(/C=C1\SC(=S)N(CCCC(=O)Nc2ccc(C(=O)O)cc2)C1=O)=C\c1ccccc1
-3.7% (inactive)	Cc1c(C(=O)Nc2ccc3c(c2)OCCO3)sc2ncnc(N3CCC(C)CC3)c12
3.3% (inactive)	O=C(Nc1ccc2nc(SCc3ccccc3)sc2c1)c1ccccc1C(=O)N1CCOCC1
-2.9% (inactive)	COc1cccc(/C=C2\SC(=S)N(CCCC(=O)Nc3ccc(C(=O)O)cc3)C2=O)c1
30% (inactive)	CC(/C=C1\SC(=S)N(CCCC(=O)Nc2ccc(C(=O)O)c(O)c2)C1=O)=C\c1ccccc1
9.2% (inactive)	Cc1ccc(/C=C2\SC(=S)N(CCCC(=O)Nc3ccc(O)cc3)C2=O)cc1
-5.7% (inactive)	Cc1nc(N2CCC(C)CC2)c2c(C)c(C(=O)Nc3ccc4c(c3)OCCO4)sc2n1
28.8% (inactive)	CCOC(=O)c1ccc(NC(=O)CCCN2C(=O)/C(=C/c3ccc(C)cc3)SC2=S)cc1
-6.8% (inactive)	CCc1ccc(/C=C2\SC(=S)N(CCCC(=O)Nc3ccc(C(=O)O)cc3)C2=O)cc1
15.5% (inactive)	CCOc1ccc(NC(=O)CSc2nc3ccsc3c(=O)n2Cc2ccc(C(=O)O)cc2)cc1
8.2% (inactive)	Cc1ccc(/C=C2\SC(=S)N(CCCC(=O)Nc3cccc(C(=O)O)c3)C2=O)cc1
-0.8% (inactive)	O=C(Nc1ccc2nc(SCc3ccc(Cl)cc3)sc2c1)c1ccccc1C(=O)N1CCOCC1
27.3% (inactive)	COc1ccc(/C=C2\SC(=S)N(CCCC(=O)Nc3cccc(C(=O)O)c3)C2=O)cc1OC
15.9% (inactive)	O=C(CCCN1C(=O)/C(=C\c2ccccc2)SC1=S)Nc1cccc(C(=O)O)c1
22.9% (inactive)	CC(C)c1ccc(NC(=O)CSc2nc3ccsc3c(=O)n2Cc2ccc(C(=O)O)cc2)cc1
